# From PubChem BioAssay AID743214 (The Scripps Research Institute Molecular Screening Center, 2013)
# The whole screen tested about 2,100 compounds, of which about 10 (0.5%) were called active.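 How the source made its calls: active means mean triplicate inhibition above the solvent-only control wells' mean plus 3 SD (cut at about 12% in these data); inactive means the rest.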 The list is a sample of the results.
# Target: Disintegrin and metalloproteinase domain-containing protein 17 (Homo sapiens) (UniProt P78536)
# Experiment: ADAM17 inhibitors, counter-screen for ADAM10 exosite inhibitor project, biochemical, QFRET, high throughput (AID 743214);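 further: 0% = DMSO wells and 100% = marimastat wells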
# Settings: ADAM17 QFRET peptide cleavage, EDANS fluorescence; at 6.95 µM; active compounds read high
# Method in brief: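 System: ADAM17 protease, QFRET substrate; control set: marimastat 1 µM and DMSO wells; signal: EDANS fluorescence, excitation 359 nm, emission 460 nm; incubation: 30 min compound–enzyme preincubation, then 3 h reaction, both 25 °C; compound: single nominal compound dose of 6.95 µM; replicates: three repeats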
# Disintegrin and metalloproteinase domain-containing protein 17 (Homo sapiens), sequence (P78536 215-824 limits assumed): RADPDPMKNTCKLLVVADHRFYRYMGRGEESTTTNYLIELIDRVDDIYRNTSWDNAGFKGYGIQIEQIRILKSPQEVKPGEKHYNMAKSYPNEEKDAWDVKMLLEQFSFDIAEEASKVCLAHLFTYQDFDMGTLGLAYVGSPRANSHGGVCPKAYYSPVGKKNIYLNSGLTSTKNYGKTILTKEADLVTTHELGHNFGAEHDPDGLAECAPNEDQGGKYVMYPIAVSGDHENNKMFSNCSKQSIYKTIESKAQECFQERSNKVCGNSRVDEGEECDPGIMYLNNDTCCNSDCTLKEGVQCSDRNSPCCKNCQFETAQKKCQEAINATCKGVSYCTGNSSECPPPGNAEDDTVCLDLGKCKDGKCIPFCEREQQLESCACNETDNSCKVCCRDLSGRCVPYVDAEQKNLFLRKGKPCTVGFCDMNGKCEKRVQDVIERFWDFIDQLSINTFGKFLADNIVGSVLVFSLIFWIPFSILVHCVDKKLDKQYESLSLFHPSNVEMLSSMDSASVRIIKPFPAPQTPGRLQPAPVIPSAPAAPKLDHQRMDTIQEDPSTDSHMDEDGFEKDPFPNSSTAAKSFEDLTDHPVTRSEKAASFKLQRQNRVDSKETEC
row,Compound,inhibition
1,Cn1c(CNc2nc(-c3ccccc3)cs2)nnc1SCC(=O)c1ccccc1,0.06% (inactive)
2,COc1ccc(C(CCN(Cc2ccc(OC)c(OC)c2)C(=O)CCl)c2ccccc2)cc1 (stereo not drawn),1.03% (inactive)
3,CCOc1cc(/C=N/NC(=O)c2cc(-c3ccccc3)nc3ccccc23)ccc1O,4.94% (inactive)
4,O=C(CSC1=NCCS1)Nc1nc(-c2ccccc2)cs1,0.66% (inactive)
5,COc1ccc(OCCCn2cccc2/C=C2/C(=N)N3OC(C)=CC3=NC2=O)cc1,0.03% (inactive)
6,Cc1ccc(/C=N/NC(=O)CSc2nc3ccccc3o2)cc1,0.11% (inactive)
7,COc1cc(/C=C2/SC(=S)N(Cc3ccccc3)C2=O)cc(OC)c1O,3.03% (inactive)
8,CN(C)S(=O)(=O)c1cccc(NC(=O)COC(=O)C2(c3ccccc3F)CCCC2)c1,0.96% (inactive)
9,N/C(Cc1ccc([N+](=O)[O-])cc1)=N\OC(=O)COc1ccc2ccccc2c1,1.74% (inactive)
10,O=C1NC(Nc2nc3ccccc3s2)(C(F)(F)F)C(=O)N1C1CCCCC1 (stereo not drawn),0.94% (inactive)
11,COc1cc(C2CC(=O)N3CN(Cc4ccccc4)CSC3=C2C#N)ccc1OCc1ccccc1 (stereo not drawn),2.1% (inactive)
12,O=C(OCc1ccc(-c2ccccc2)cc1)c1cccc(O)c1,4.02% (inactive)
13,COC(=O)[C@@]12C[C@@H](CC(=O)NCCCCc3ccccc3)C(=O)N(CCc3ccc(OC)c(OC)c3)C1=CCC(C)(C)C2,0.87% (inactive)
14,COc1cc(Cl)c(S(=O)(=O)N2CCN(Cc3ccc4c(c3)OCO4)CC2)cc1Cl,1.24% (inactive)
15,CCOc1ccc(Nc2oc(Cc3ccccc3)nc2C#N)cc1,1.58% (inactive)
16,CCOc1ccc(Br)cc1S(=O)(=O)Nc1ccc(C(=O)OC(C)C(=O)N(C)c2ccccc2)cc1 (stereo not drawn),2.71% (inactive)
17,C=CCC[C@@H](Cc1ccc(F)cc1)C(=O)O[C@H](CNC(=O)[C@H](CC=C)CC(=O)N(CCO)Cc1ccccc1)c1ccccc1,3.84% (inactive)
18,O=C(Cc1ccc(Cl)c(Cl)c1)Nc1ccc(SC(F)F)cc1,2.25% (inactive)
19,CC(C)(C)c1ccc(S(=O)(=O)NCC2CCN(C(=O)C(=O)c3cc4ccccc4o3)CC2)cc1,1.76% (inactive)
20,COc1ccc(Cl)cc1NC(=O)COC(=O)C(CC(C)C)N1C(=O)C2CC=CCC2C1=O (stereo not drawn),0.79% (inactive)
21,CC(C)(C)c1ccc(C(=O)Nc2cc(Cl)c(Br)cc2C(=O)O)cc1,0.16% (inactive)
22,CCCCCc1c(-c2ccc(OC)c(OC)c2)ncn1CCc1ccccc1OC,1.69% (inactive)
23,Cc1ccc(NS(=O)(=O)c2ccc(C)c(NC(=O)COc3ccc4ccccc4c3)c2)c(C)c1,4.43% (inactive)
